Assay results taken from ChEMBL document CHEMBL1146247, “Identification and characterization of 3-substituted pyrazolyl esters as alternate substrates for cathepsin B: the confounding effects of DTT and cysteine in biological assays” (Bioorg Med Chem Lett, 2007).

Key:
Cathepsin B [1] = molecular target: T1, Cathepsin B (Homo sapiens, UniProt P07858); test: Inhibition of human liver cathepsin B
Summary of the method: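 Enzyme activated 15 min in assay buffer (100 mM Na/K phosphate pH 6.8, 1 mM EDTA, 2 mM DTT), then incubated 1 h at room temperature with 15 µM Z-Arg-Arg-AMC and compound. Compound given as 16 2-fold dilutions, 50 µM to 1.5 nM. AMC fluorescence read at ex 355/em 460 nm. Triplicate plates gave three independent IC50 values.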

Cathepsin B [2] = molecular target: T1, Cathepsin B; test: Inhibition of human liver cathepsin B pre-incubated for 2 hrs in non-buffer solution without DTT
Summary of the method: (§1)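 Compound held 2, 17 or 24 h in non-buffered solution without DTT before testing. It was then assayed against 0.1 nM activated cathepsin B with 15 µM Z-Arg-Arg-AMC for 1 h at room temperature. Read-out was AMC fluorescence at ex 355/em 460 nm. IC50 came from 16 2-fold dilutions.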

Cathepsin B [3] = molecular target: T1, Cathepsin B; test: Inhibition of human liver cathepsin B pre-incubated for 24 hrs in buffer without DTT
Summary of the method: (§2)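 Compound held 2, 17 or 24 h in phosphate assay buffer pH 6.8 lacking DTT before testing. It was then run in the standard assay: 0.1 nM activated cathepsin B, 15 µM Z-Arg-Arg-AMC, 1 h at room temperature. Read-out was AMC fluorescence at 355/460 nm. IC50 came from a 16-point 2-fold dilution curve.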

Cathepsin B [4] = molecular target: T1, Cathepsin B; test: Inhibition of human liver cathepsin B pre-incubated for 24 hrs in non-buffer solution without DTT; summary of the method: as §1
Cathepsin B [5] = molecular target: T1, Cathepsin B; test: Inhibition of human liver cathepsin B pre-incubated for 17 hrs in buffer without DTT; summary of the method: as §2
Cathepsin B [6] = molecular target: T1, Cathepsin B; test: Inhibition of human liver cathepsin B pre-incubated for 24 hrs in assay buffer with DTT
Summary of the method: (§3)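 Compound held 2, 17 or 24 h in assay buffer (phosphate pH 6.8, with DTT) before testing. It was then incubated with 0.1 nM cathepsin B in 100 mM buffer with 2 mM DTT, 1 mM EDTA and 15 µM Z-Arg-Arg-AMC for 1 h at room temperature. Read-out was AMC fluorescence (ex 355/em 460). IC50 came from 16 2-fold dilutions.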

[7] = Stability of compound in presence of cathepsin B after 15 mins; type: ADME; conditions: read-out: Stability
Summary of the method: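 Stoichiometric incubation of ester (10 μM, 1 equiv) with activated cathepsin B (20 μM, 2 equiv) under standard assay conditions (100 mM sodium-potassium phosphate pH 6.8, 1 mM EDTA, 2 mM DTT); parallel run without enzyme. After 15 min, remaining parent and conversion to pyrazolone by-product measured by LC–MS, 6.5 min run.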

Cathepsin B [8] = molecular target: T1, Cathepsin B; test: Inhibition of human liver cathepsin B pre-incubated for 2 hrs in assay buffer with DTT; summary of the method: as §3
Cathepsin B [9] = molecular target: T1, Cathepsin B; test: Inhibition of human liver cathepsin B pre-incubated for 17 hrs in assay buffer with DTT; summary of the method: as §3
Cathepsin B [10] = molecular target: T1, Cathepsin B; test: Inhibition of human liver cathepsin B pre-incubated for 2 hrs in buffer without DTT; summary of the method: as §2
Cathepsin B [11] = molecular target: T1, Cathepsin B; test: Inhibition of human liver cathepsin B pre-incubated for 17 hrs in non-buffer solution without DTT; summary of the method: as §1

Compound: COc1ccc(S(=O)(=O)n2nc(OC(=O)c3cccs3)cc2N)cc1
- IC50 (Cathepsin B [1]): 690 nM

Compound: Cc1ccc(S(=O)(=O)n2nc(OC(=O)c3cccs3)cc2N)cc1
- IC50 (Cathepsin B [1]): 1990 nM

Compound: Nc1cc(OC(=O)c2ccco2)nn1S(=O)(=O)c1ccc(F)cc1
- IC50 (Cathepsin B [1]): 1260 nM

Compound: Cc1ccc(S(=O)(=O)n2nc(OC(=O)c3ccco3)cc2N)cc1
- IC50 (Cathepsin B [1]): 1750 nM

Compound: Nc1cc(OC(=O)c2cccs2)nn1S(=O)(=O)c1ccccc1
- IC50 (Cathepsin B [2]): 1700 nM
- IC50 (Cathepsin B [3]): 3200 nM
- IC50 (Cathepsin B [4]): 5000 nM
- IC50 (Cathepsin B [5]): 700 nM
- IC50 (Cathepsin B [6]): > 50000 nM
- remaining at 0.25 h [7]: 50%
- IC50 (Cathepsin B [8]): 9000 nM
- IC50 (Cathepsin B [9]): 45400 nM
- IC50 (Cathepsin B [10]): 1400 nM
- IC50 (Cathepsin B [1]): 250 nM
- IC50 (Cathepsin B [11]): 1800 nM

Compound: Nc1cc(OC(=O)c2cccs2)nn1S(=O)(=O)c1ccc(F)cc1
- IC50 (Cathepsin B [1]): 440 nM
